Calls of active or inactive are those of the source. The rule behind the calls is not given here.

We go through four molecules from ChEMBL document CHEMBL2010792, “Novel glycolipid TLR2 ligands of the type Pam2Cys-α-Gal: synthesis and biological properties” (Eur J Med Chem, 2012).

Assay [1] addresses Toll-like receptor 2 (Homo sapiens) (UniProt O60603). The assay is described as follows: Agonist activity at TLR2 in human THP1-Blue-CD14 cells transfected with pSEAP-NF-kappaB assessed as secreted embryonic alkaline phosphatase activity treated with PC/PG/Chol liposomes formulation after 19 hrs by quanti-blue colorimetric assay. In kind it is functional, cell-based. As to conditions: THP-1. Summed up: (§1)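 THP1-Blue-CD14 cells were grown in RPMI 1640 with glucose (4.5 mg/mL) and 10% endotoxin-free FBS at 37 °C, 5% CO2. They were plated at 1.5×10^6 cells/mL and exposed to compounds formulated in PC/PG/Chol liposomes for 19 h at 37 °C. Supernatant was then mixed with Quanti-Blue reagent for 2 h at 37 °C and OD read at 595 nm. Controls were LPS (positive) and blank PC/PG/cholesterol (80/20/50) liposomes (negative); triplicates.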

The species named for assay [2] is Mus musculus. The assay is described as follows: Immunostimulatory activity in BALB/c mouse B cells assessed as induction of cell proliferation after 3 days by [3H]-thymidine incorporation assay. In kind it is functional. The gist of the method: (§2)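 B cells were purified from female BALB/c spleens by negative selection (anti-CD11b, GR1, CD4 and CD8 mAbs plus magnetic beads; >90% B cells) and seeded at 1×10^5/well. Culture was in RPMI 1640 with 10% FCS, gentamicin, 10 mM HEPES and 0.05 mM 2-mercaptoethanol, across increasing agonist doses. [3H]-thymidine was added at 48 h and cells harvested 18 h later. Stimulation index = mean cpm stimulated / unstimulated; triplicates.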
On the technique in general: Dividing cells build labelled thymidine or BrdU into new DNA.

The species entered for assay [3] is Mus musculus. The assay is described as follows: Immunostimulatory activity in BALB/c mouse splenocytes assessed as induction of TNFalpha secretion after 30 hrs by double-sandwich ELISA. The settings on record: Splenocyte. The assay is classed as functional. The gist of the method: (§3)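 BALB/c splenocytes (2×10^5/well) were exposed to increasing agonist doses in supplemented RPMI 1640. Supernatants were collected at 30 h, stored at −20 °C, and assayed by double-sandwich ELISA. Values are pg/mL, mean of duplicates; detection limit 15 pg/mL for both IL-6 and TNF-α.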

Assay [4] in a line: Induction of dendritic cell maturation in mouse D1 cells assessed as upregulation of CD40, CD54, CD80 and CD86 expression at 2.5 ug/ml after 48 hrs by flow cytometry in presence of polymyxin B. The assay is classed as functional, cell-based. Summed up: (§4)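 D1 cells were kept in IMDM with 10% heat-decomplemented FCS, penicillin (100 IU/mL), 2 mM L-glutamine and GM-CSF (20 ng/mL). They were seeded at 2×10^5 cells/mL for 48 h, then given fresh medium with compound (DMSO/PBS 2/98) plus polymyxin B, except LPS wells, for 48 h. Cells were harvested in PBS with 2 mM EDTA, stained 20 min at 4 °C and analysed by flow cytometry.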

Assay [5] deals with Toll-like receptor 2 (Homo sapiens) (UniProt O60603). The assay is described as follows: Agonist activity at TLR2 in human THP1-Blue-CD14 cells transfected with pSEAP-NF-kappaB assessed as secreted embryonic alkaline phosphatase activity after 19 hrs by quanti-blue colorimetric assay relative to 0.1 uM of Pam2CAG. The assay is classed as functional, cell-based. As to conditions: THP-1. Summed up:
as §1

Assay [6] is described as follows: Induction of dendritic cell maturation in mouse D1 cells assessed as upregulation of CD40, CD54, CD80 and CD86 expression at 2.5 ug/ml after 48 hrs by flow cytometry relative to Pam3CAG. The assay is classed as functional, cell-based. Summed up:
as §4
A general note: Flow cytometry measures light scatter and fluorescence of single cells or particles in a stream.

In assay [7] the test system is NKT. The assay is described as follows: Immunostimulatory activity in activated NKT cells assessed as induction of IL-4 production. The assay is classed as functional, cell-based.
The species named for assay [8] is Mus musculus. Put plainly: Immunostimulatory activity in BALB/c mouse splenocytes assessed as induction of cell proliferation up to 1000 ng/ml after 3 days by [3H]-thymidine incorporation assay. As to conditions: Splenocyte. In kind it is functional. Summed up:
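Spleen cells from female BALB/c mice (2×10^5/well) were cultured with agonist at 0–1000 ng/mL in RPMI 1640 containing 10% FCS, gentamicin, 10 mM HEPES and 0.05 mM 2-mercaptoethanol. [3H]-thymidine was added after 48 h, with harvest 18 h later. Result is a stimulation index (mean cpm stimulated / unstimulated) from triplicate wells.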

Assay [9] is described as follows: Induction of dendritic cell maturation in mouse D1 cells assessed as upregulation of CD40, CD54, CD80 and CD86 expression at 2.5 ug/ml after 48 hrs by flow cytometry relative to Pam2CAG. In kind it is functional, cell-based. The gist of the method:
as §4

Assay [10] addresses Toll-like receptor 2 (Homo sapiens) (UniProt O60603). Put plainly: Agonist activity at TLR2 in human THP1-Blue-CD14 cells transfected with pSEAP-NF-kappaB assessed as secreted embryonic alkaline phosphatase activity treated with PBS containing 2% DMSO formulation after 19 hrs by quanti-blue colorimetric assay. In kind it is functional, cell-based. The settings on record: THP-1.

For assay [11], the system named is NKT. Put plainly: Immunostimulatory activity in activated NKT cells assessed as induction of cell proliferation in presence of mAb directed CD1d molecules. The assay is classed as functional, cell-based.
In assay [12] the target is Toll-like receptor 2 (Homo sapiens) (UniProt O60603). The assay is described as follows: Agonist activity at TLR2 in human HEK-Blue-2 cells. In kind it is functional, cell-based.
Sequence of Toll-like receptor 2 (Homo sapiens) (O60603 whole entry): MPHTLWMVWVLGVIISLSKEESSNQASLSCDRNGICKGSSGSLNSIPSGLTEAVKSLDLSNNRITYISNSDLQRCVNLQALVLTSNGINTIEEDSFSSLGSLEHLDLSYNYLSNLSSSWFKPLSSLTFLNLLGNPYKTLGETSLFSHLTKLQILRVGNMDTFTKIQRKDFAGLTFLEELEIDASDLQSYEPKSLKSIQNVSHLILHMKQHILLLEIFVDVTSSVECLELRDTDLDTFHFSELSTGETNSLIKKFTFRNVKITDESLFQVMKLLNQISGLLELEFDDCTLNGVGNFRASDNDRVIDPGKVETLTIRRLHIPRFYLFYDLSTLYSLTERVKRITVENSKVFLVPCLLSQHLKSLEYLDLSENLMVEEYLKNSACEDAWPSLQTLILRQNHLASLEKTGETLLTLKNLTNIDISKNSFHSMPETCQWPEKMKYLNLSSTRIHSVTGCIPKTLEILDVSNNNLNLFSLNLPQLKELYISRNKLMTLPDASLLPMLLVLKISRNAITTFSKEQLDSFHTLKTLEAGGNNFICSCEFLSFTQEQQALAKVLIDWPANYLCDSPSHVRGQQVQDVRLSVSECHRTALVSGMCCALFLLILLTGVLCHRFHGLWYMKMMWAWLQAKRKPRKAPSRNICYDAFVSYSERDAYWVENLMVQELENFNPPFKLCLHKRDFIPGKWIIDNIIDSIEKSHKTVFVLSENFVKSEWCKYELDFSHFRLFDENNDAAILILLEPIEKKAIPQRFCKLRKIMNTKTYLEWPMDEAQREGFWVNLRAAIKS
The species entered for assay [13] is Mus musculus. The assay is described as follows: Immunostimulatory activity in BALB/c mouse splenocytes assessed as induction of IL-6 secretion after 30 hrs by double-sandwich ELISA. In kind it is functional. The settings on record: Splenocyte. The gist of the method:
as §3
(In general: In an ELISA, binding on a coated surface is turned into a signal by an enzyme label.)

For assay [14], the target named is Toll-like receptor 2 (Homo sapiens) (UniProt O60603). Put plainly: Agonist activity at TLR2 in human THP1-Blue-CD14 cells transfected with pSEAP-NF-kappaB assessed as secreted embryonic alkaline phosphatase activity treated with PC/PG/Chol liposomes formulation at 0.1 uM after 19 hrs by quanti-blue colorimetric assay in presence of anti-mTLR2 antibody. In kind it is functional, cell-based. The settings on record: THP-1. Summed up: (§5)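 TLR2 in THP1-Blue-CD14 cells was neutralised with an anti-mTLR2 monoclonal antibody (100 ng/well) for 10 min before liposome-formulated agonist was added. Cells were incubated 19 h at 37 °C, and SEAP in supernatant was read by Quanti-Blue colorimetry (2 h, 37 °C, OD 595 nm). Activity was compared with cells lacking antibody; triplicates.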

The species entered for assay [15] is Mus musculus. The assay is described as follows: Immunostimulatory activity in BALB/c mouse B cells assessed as induction of cell proliferation at 0.001 ug/ml after 3 days by [3H]-thymidine incorporation assay relative to Pam3CAG. In kind it is functional. Summed up: as §2
Assay [16] is filed under the species Mus musculus. Put plainly: Immunostimulatory activity in BALB/c mouse B cells assessed as induction of cell proliferation at 0.001 ug/ml after 3 days by [3H]-thymidine incorporation assay relative to Pam2CAG. In kind it is functional. The gist of the method:
as §2

Assay [17] concerns the target Toll-like receptor 2 (Homo sapiens) (UniProt O60603). The assay is described as follows: Agonist activity at TLR2 in human THP1-Blue-CD14 cells transfected with pSEAP-NF-kappaB assessed as secreted embryonic alkaline phosphatase activity after 19 hrs by quanti-blue colorimetric assay relative to 10 uM of Pam3CAG. In kind it is functional, cell-based. The settings on record: THP-1. The gist of the method: as §1

For assay [18], the system named is NKT. The assay is described as follows: Immunostimulatory activity in activated NKT cells assessed as induction of IFNgamma production. The assay is classed as functional, cell-based.
Assay [19] addresses Toll-like receptor 2 (Homo sapiens) (UniProt O60603). Put plainly: Agonist activity at TLR2 in human THP1-Blue-CD14 cells transfected with pSEAP-NF-kappaB assessed as secreted embryonic alkaline phosphatase activity treated with PC/PG/Chol liposomes formulation at 10 uM after 19 hrs by quanti-blue colorimetric assay in presence of anti-mTLR2 antibody. The assay is classed as functional, cell-based. As to conditions: THP-1. The gist of the method: as §5

With `CCCCCCCCCCCCCCCC(=O)OC[C@H](CSC[C@H](N)C(=O)NCCO[C@H]1O[C@@H]([C@H](O)CO)[C@H](O)[C@H]1O)OC(=O)CCCCCCCCCCCCCCC`, the result in assay [1], in assay [4], in [5], in [6], in assay [8] and in [9] was Active. The result in [10], in assay [11], in assay [12], in assay [14], in assay [15] and in [16] was Active. Moreover, the Activity entry in assay [2], in assay [3] and in [13] was “Dose-dependent effect” in each case. For the same molecule, the outcome in assay [7] and in assay [18] was inactive. Besides, in assay [17], the fold change (FC) was 100.
Take `CCCCCCCCCCCCCCCC(=O)N[C@@H](CSC[C@@H](COC(=O)CCCCCCCCCCCCCCC)OC(=O)CCCCCCCCCCCCCCC)C(=O)N[C@@H](C)C(=O)NCC(=O)O`: the result in assay [1], in [4], in assay [8], in [10], in assay [11] and in [12] was Active. The Activity entry in [2], in assay [3] and in [13] was “Dose-dependent effect” each time. Moreover, the outcome in [7], in [19] and in assay [18] was inactive.
For `CCCCCCCCCCCCCCCC(=O)OC[C@H](CSC[C@H](N)C(=O)NCCO[C@H]1O[C@H](CO)[C@H](O)[C@H](O)[C@H]1O)OC(=O)CCCCCCCCCCCCCCC`, the result in [1], in assay [4], in assay [5], in assay [6], in [8] and in assay [9] was Active. The result in assay [10], in assay [11], in assay [12], in [14], in assay [15] and in assay [16] was Active. In addition, the Activity result in assay [2], in [3] and in assay [13] was “Dose-dependent effect” in each case. The outcome in assay [7] and in [18] was inactive. For the same molecule, the fold change (FC) in assay [17] is 100.
For `CCCCCCCCCCCCCCCC(=O)OC[C@H](CSC[C@H](N)C(=O)N[C@@H](C)C(=O)NCC(=O)O)OC(=O)CCCCCCCCCCCCCCC`, the outcome in assay [1], in [4], in assay [8], in assay [10], in assay [11] and in assay [12] was Active. Further, the outcome in [14] was Active. Further, the Activity result in [2], in assay [3] and in [13] was “Dose-dependent effect” throughout. Further, the result in assay [7] and in [18] was inactive.
